# Compound activity: PubChem BioAssay, several laboratories
# Shown are actives, neighbours in structure and some others; about 1.4% of the full set was active somewhere.
# ATG4B inhibitor: ATG4B (human) cysteine protease inhibition. Q9Y4P1. ATG4B cleavage of LC3-PLA2, NBD-HPC fluorescence, 1 h. inhibition, % at 8.33 µM. actives 0.51% (n = 340,000); in the data active means inhibition above about 40%
# Tb MetRS inh: Trypanosoma brucei MetRS inhibition; actives 0.4% (n = 360,000); inhibition, % at 11.9 µM; purified T. brucei MetRS, ATP depletion, Kinase-Glo luminescence;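 active means inhibition above a per-plate cutoff of the control wells' mean inhibition plus 3 SD, cut at about 5.5% in these data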;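 further: 0% = DMSO wells median and 100% = median of wells with control inhibitor compound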
#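 Dosing: 11.9 µM compound single dose, 0.9% DMSO; Assay system: purified T. brucei MetRS enzyme; Measured by: Kinase-Glo luciferase luminescence reporting remaining unconsumed ATP; Schedule: 15 min plus 2 h at 25 °C.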
# UCH37 DUB inh: human UCH37 deubiquitinating enzyme inhibition | inhibition, % (concentration not given with the values) | AID 588478 | purified proteasome/UCH37, Ub-AMC cleavage fluorescence | actives 0.33% (n = 330,000);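 active means mean inhibition over replicate wells above about 20%, limit read from the data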;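 further: 0% = compound-free wells with enzyme and 100% = wells lacking proteasome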
#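 Material: human UCH37 enzyme supplied as purified proteasome complex. Measure: % inhibition of Ub-AMC cleavage fluorescence. Medium: pH 7.4 Tris-HCl (50 mM) with ovalbumin, ATP-MgCl2, DTT. Times: 30 min preincubation with enzyme, 25 min cleavage at room temperature. Detection: AMC fluorescence intensity at 355/460 nm.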
# Rin1 Abl inh: human Rin1-Abl interaction inhibition; P00519+Q13671; actives 0.4% (n = 360,000); inhibition, % at 7.35 µM; TR-FRET Rin1/Abl binding, biochemical; in the data active means inhibition above about 5%, passing the limit was not always enough
# Tb MetRS conf: Trypanosoma brucei MetRS inhibition confirmed. T. brucei MetRS enzyme, luminescence (ATP depletion). AID 624412. shares compounds with Tb MetRS inh. actives 93% (n = 1,400). inhibition, % at 11.9 µM; in the data active means inhibition above about 7%
# Jurkat tox: kills Jurkat cells in T. brucei MetRS counterscreen; shares compounds with Tb MetRS inh; Jurkat cells viability, ATP luminescence; inhibition, % at 8.3 µM; actives 12% (n = 1,400); AID 624413; in the data active means inhibition above about 15%;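 further: 0% = vehicle and 100% = reference inhibitor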
# TbMetRS FP orth: orthogonal test for Trypanosoma brucei MetRS inhibitors; shares compounds with Tb MetRS inh; purified T. brucei MetRS, fluorescence polarization; inhibition, % at 11.9 µM; actives 44% (n = 1,400); in the data active means inhibition above about 17%;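 further: 0% = vehicle wells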
# * marks the source's active call; other numbers are inactive results; i = inactive; . = not tested or not shown.
SMILES,ATG4B inhibitor,Tb MetRS inh,UCH37 DUB inh,Rin1 Abl inh,Tb MetRS conf,Jurkat tox,TbMetRS FP orth
O=C(Nc1ccc(O)c2c(=O)cc(-c3cccc(Cl)c3)oc12)c1ccc(F)cc1,1,0,5,2,.,.,.
COc1ccccc1NNC(=O)c1cc(C(C)(C)C)nn1Cc1ccccc1,-5,-1,1,0,.,.,.
CCOC(=O)[C@H]1[C@H]2COc3ccc(Br)cc3[C@@H]2N2C(=O)N(c3ccc(F)cc3)C(=O)[C@@]12C,-10,0,-2,3,.,.,.
CN(C)CCOC(=O)c1cccc(Br)c1,-2,-1,3,1,.,.,.
O=C(NCc1cc(Cl)cc(Cl)c1)c1csc([C@@H]2O[C@H](CO)[C@H](O)[C@H](O)[C@H]2O)n1,.,8.7*,.,-4,31*,-8,7
COc1ccc(CN(C)C(=O)c2ccc(NC(=O)CC3SC(N4CCCC4)=NC3=O)cc2)c(OC)c1 (stereo not given),-8,0,0,2,.,.,.
CCCCCCCCCCCCCCCC[N+](C)(C)CC,18,-2,19,-1,.,.,.
Cc1nnsc1SCCNC(=O)Nc1ccc(Cl)cc1,1,6.5*,4,-1,12*,11,15
O=C(NCCc1nc2ccccc2[nH]1)c1cccc(Br)c1,-5,19*,6,-2,30*,-5,12
CN(CC(=O)Nc1c(Cl)cccc1Cl)C(=O)Cc1cccs1,6,-1,5,1,.,.,.
CCCc1ccc(-c2c(C)sc(N)c2C#N)cc1,31,27*,3,-1,17*,11,8
CC(C)Nc1ccc(Nc2ccnc3cc4ccccc4cc23)cc1,11,85*,10,-17,88*,80*,90*
Fc1ccc(NCc2nnc(SCc3ccccc3)o2)cc1,-7,-1,1,-5,.,.,.
C=CCNC(=S)NNC(=O)Cn1c(-c2ccccc2)cc(=O)n2ncnc12,1,10*,2,2,17*,11,12
CCn1cnc2cc(NCc3cccc(OC)c3O)ccc21,-1,18*,-5,7,36*,4,15
COc1cc(/C=N/NC(=O)c2ccccn2)ccc1OC(=O)c1ccc(Br)cc1,3,0,.,2,.,.,.
O=C(CCCN1C(=O)/C(=C\c2ccccc2)SC1=S)N1CCOCC1,-9,0,8,-2,.,.,.
O=C(NN=C(Cc1ncc[nH]1)c1ccccc1)c1ccccc1,.,.,1,.,.,.,.
OCCN1CCN(CC#CCC(c2ccccc2)c2ccccc2)CC1,-5,0,7,-1,.,.,.
CC(=O)N(Cc1c(C#N)c2ccccc2n1C)c1ccccc1,-10,0,2,-3,.,.,.
COc1ccccc1NC(=S)Nc1ccc2cn[nH]c2c1,-1,7.8*,5,2,2,2,1
O=C(Nc1cccnc1)c1cc(S(=O)(=O)N2CCOCC2)ccc1Br,5,-1,1,3,.,.,.
O=C(O)CN1C(=O)/C(=C\c2cccc(OCc3ccc(F)cc3)c2)SC1=S,7,1,15,0,.,.,.
O=C(NCCc1nc2ccccc2[nH]1)c1ccc([N+](=O)[O-])cc1,-5,36*,4,4,58*,4,29*
O=C(NCc1cccc(Cl)c1)c1cccc(S(=O)(=O)N2CCCC2)c1,-7,13*,2,0,43*,2,26*
SMILES,ATG4B inhibitor,Tb MetRS inh,UCH37 DUB inh,Rin1 Abl inh,Tb MetRS conf,Jurkat tox,TbMetRS FP orth
NS(=O)(=O)c1cc(C(=O)OCC(=O)c2ccc3c(c2)OCCO3)ccc1Cl,-4,0,1,-1,.,.,.
COc1ccccc1N1CCN(C(=O)C(=O)c2c(C)[nH]c3ccccc23)CC1,-10,6.6*,4,1,19*,1,4
O=C(O)c1cccc(NN=C2c3ccccc3-c3ccccc32)c1,13,-1,11,1,.,.,.
C=CCOc1c(Br)cc(C2C3=C(CCCC3=O)N(C)C3=C2C(=O)CCC3)cc1OCC,-10,9.5*,-436,-3,16*,-7,10
CCOC(=O)Cn1ccc(O)c(Cc2ccc(Cl)cc2Cl)c1=O,-5,23*,3,0,38*,5,16
O=c1[nH]nc(Cc2ccc(Cl)cc2Cl)c2ccccc12,-14,8.2*,3,1,39*,5,20*
CN1CCN(c2ccccc2/C=N/NC(=O)c2cccnc2)CC1,-6,0,.,-3,.,.,.
O=C(C(=O)N1CCN(c2cccc(Cl)c2)CC1)c1c[nH]c2ccccc12,1,9.4*,0,0,12*,0,7
CCCn1c(=O)[nH]c(=O)c2c(C(F)(F)F)cc(-c3ccc(C)cc3)nc21,-6,-1,-119,0,.,.,.
COc1ccc(OCCC(=O)OCC(=O)Nc2ccc(Br)cc2)cc1,-1,17*,2,0,18*,3,12
C[C@H](NC(=O)CCCOc1ccc(Cl)cc1Cl)c1nnc2ccccn12,3,7.4*,4,-2,16*,1,6
O=C(Nc1ccc2c(c1)OCO2)c1ccc2c(c1)OCO2,-4,-1,8,1,.,.,.
COc1ccc(NC(=O)COC(=O)CCCOc2ccc(Cl)cc2Cl)cc1,20,7.0*,2,-3,17*,-8,23*
COc1ccc(-c2cc(=O)n(CCC#N)[nH]2)cc1,7,16*,6,5,2,2,4
CCN1C(C(=O)Nc2cc(C)on2)=C(O)c2ccccc2S1(=O)=O,-4,-1,11,0,.,.,.
CN1CCCN(C(=O)/C=C/c2ccc(Cl)cc2Cl)CC1,-2,8.0*,5,-2,17*,-6,1
CCC(=O)Nc1nonc1-c1nc2ccccc2n1Cc1cccc2ccccc12,-8,-1,-1,-3,.,.,.
O=C(Nc1ccccc1)Nc1ccc(Cl)c(S(=O)(=O)N2CCOCC2)c1,-6,15*,2,1,19*,14,15
O=C(Nc1cccc(-c2nc3ccccc3[nH]2)c1)c1ccco1,-3,5.7*,6,-3,8.8*,7,15
O=c1n(CC2CO2)c(=O)n(CC2CO2)c(=O)n1CC1CO1 (stereo not given),-8,0,.,2,.,.,.
CC(C)(C)NC(=O)CN(C(=O)C(=O)Nc1ccc2c(c1)OCCO2)C1CC1,-12,0,5,2,.,.,.
COC(=O)C[C@@H]1C[C@@H]2c3cc(NC(=O)NC4CCCCC4)ccc3O[C@@H]2[C@H](CO)O1,.,-1,.,1,.,.,.
